From PMC3530835 (Journal of medicinal chemistry, 2012)
In brackets after ≈: the same amount, converted by molar mass. Blank lines part the entries; values can stand above or below the molecule they belong to.

Columns and labels:
[1] = target: T1, PfGluPho (PfG6PD) (Plasmodium falciparum, UniProt Q8IKU0); experiment: Orthogonal PfGluPho assay, direct detection of NADPH; type: biochemical; settings: Potency PfG6PD NADPH Kinetic
T1 sequence (Q8IKU0 1-910): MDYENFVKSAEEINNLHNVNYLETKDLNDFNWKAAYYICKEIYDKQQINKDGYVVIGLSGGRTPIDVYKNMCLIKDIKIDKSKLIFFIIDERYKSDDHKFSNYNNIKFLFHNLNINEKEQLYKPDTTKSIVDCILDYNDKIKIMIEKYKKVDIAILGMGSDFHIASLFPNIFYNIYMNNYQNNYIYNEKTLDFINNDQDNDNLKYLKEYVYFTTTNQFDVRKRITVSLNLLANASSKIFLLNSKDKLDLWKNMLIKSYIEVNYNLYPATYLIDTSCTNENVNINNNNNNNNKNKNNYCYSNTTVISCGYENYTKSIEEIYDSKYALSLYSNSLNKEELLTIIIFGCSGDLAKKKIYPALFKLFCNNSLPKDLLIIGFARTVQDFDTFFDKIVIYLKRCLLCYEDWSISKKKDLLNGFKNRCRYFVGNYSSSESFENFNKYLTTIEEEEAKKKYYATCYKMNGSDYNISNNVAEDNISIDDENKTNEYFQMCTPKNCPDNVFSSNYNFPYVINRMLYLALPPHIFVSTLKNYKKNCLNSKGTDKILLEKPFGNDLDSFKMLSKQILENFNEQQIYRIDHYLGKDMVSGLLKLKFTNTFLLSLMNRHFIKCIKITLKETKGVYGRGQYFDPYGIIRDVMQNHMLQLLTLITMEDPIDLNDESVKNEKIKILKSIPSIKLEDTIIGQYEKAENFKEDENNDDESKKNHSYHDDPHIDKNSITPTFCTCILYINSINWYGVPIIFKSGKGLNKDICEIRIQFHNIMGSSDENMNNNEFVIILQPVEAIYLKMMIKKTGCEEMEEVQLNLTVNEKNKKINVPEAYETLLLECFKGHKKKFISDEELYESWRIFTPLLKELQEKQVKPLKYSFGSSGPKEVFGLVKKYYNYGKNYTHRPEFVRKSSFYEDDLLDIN

[2] = target: T1, PfGluPho (PfG6PD); experiment: PfGluPho primary dose response assay, resazurin/diaphorase-coupled; type: biochemical; settings: for Decrease in potency relative to 5a: vs. 5a, Table 2
[3] = Chemical stability; type: physicochemical; settings: 10 μM, 1% DMSO, 5 equivalents of GSH, PBS pH 7.4, 23 °C, duration of the study
[4] = test system: P. falciparum; experiment: P. falciparum in culture; type: cell-based; settings: Plasmodium falciparum, read-out: IC50 against P. falciparum in culture
Outline: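 Chloroquine-sensitive 3D7 and chloroquine-resistant Dd2 blood-stage strains. Infected RBCs seeded at 0.25% parasitemia (>70% rings) and 1.25% hematocrit in hypoxanthine-free medium, with varying test compound concentrations and a chloroquine control. Incubated 72 hours. Growth was read as 3H-hypoxanthine incorporation, and IC50 was derived by non-linear regression.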

[5] = target: hG6PD (Homo sapiens, UniProt P11413); experiment: hG6PD counter screen; type: biochemical; settings: Figure 3
[6] = Aqueous solubility; type: physicochemical
[7] = target: PfGluPho (Plasmodium falciparum, UniProt Q8IKU0); experiment: Mechanism of inhibition; type: biochemical
Outline: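 Test compound, titrated in DMSO, and G6P or NADP+ varied together. Substrate solution final: 3.3 mM MgCl2, 1 mM TCEP, 0.05 M Tris, plus 5 μM NADP+ (G6P titration) or 25 μM G6P (NADP+ titration). Reaction started with PfGluPho (final 0.2 μg/mL) in 0.005% Tween 20. NADPH fluorescence (ex340/em460) monitored over 10 min; initial slopes taken.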

[8] = Potency PfG6PD Primary Assay, Table 6, Ave. ± S.E.M.
[9] = Potency PfG6PD Primary Assay, Table 5, Ave. ± S.E.M.
[10] = PfG6PD IC50, Table 3, necessity of styryl moiety

hG6PD, sequence (P11413 whole entry): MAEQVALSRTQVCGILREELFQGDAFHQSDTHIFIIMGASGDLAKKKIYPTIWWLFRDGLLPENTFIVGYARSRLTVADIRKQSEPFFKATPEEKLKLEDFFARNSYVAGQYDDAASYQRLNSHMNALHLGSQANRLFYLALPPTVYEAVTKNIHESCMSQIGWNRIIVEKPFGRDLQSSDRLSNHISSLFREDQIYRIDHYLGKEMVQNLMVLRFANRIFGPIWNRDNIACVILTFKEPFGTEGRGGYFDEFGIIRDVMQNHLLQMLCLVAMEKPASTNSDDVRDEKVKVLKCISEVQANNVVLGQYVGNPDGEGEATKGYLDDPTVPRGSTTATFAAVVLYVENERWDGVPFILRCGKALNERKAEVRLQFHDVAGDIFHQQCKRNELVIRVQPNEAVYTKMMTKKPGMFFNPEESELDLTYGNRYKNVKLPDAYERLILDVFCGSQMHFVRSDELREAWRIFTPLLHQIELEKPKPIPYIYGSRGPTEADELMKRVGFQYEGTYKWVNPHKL

Structure (SMILES): O=C1Nc2cc(C(=O)NCCN3CCCC3)ccc2S/C1=C\c1ccccc1Cl [Compound 31]
- IC50 ([1]; Table 6): > 80 µM

Structure (SMILES): CCN1CCCC1CNC(=O)c1ccc2c(c1)NC(=O)/C(=C/c1ccccc1C)S2 (stereo not drawn) [Compound 5c]
- Decrease in potency relative to 5a [2]: 3 fold

Structure (SMILES): COc1cccc(/C=C2\Sc3ccc(C(=O)NCCN4CCCCCC4)cc3NC2=O)c1 [Compound 37]
- IC50 [2, 8]: > 80 µM

Structure (SMILES): O=C1Nc2cc(C(=O)NCCN3CCOCC3)ccc2S/C1=C\c1ccccc1F [Compound 34]
- IC50 ([1]; Table 6): > 80 µM
- IC50 [2, 8]: > 80 µM

Structure (SMILES): O=C1Nc2cc(C(=O)NCc3ccccc3)ccc2S/C1=C\c1ccccc1F [Compound 41]
- IC50 ([1]; Table 6): > 80 µM
- IC50 [2, 8]: > 80 µM

Structure (SMILES): CC(C)(C)OC(=O)N1CCCC1CNC(=O)c1ccc2c(c1)NC(=O)/C(=C/c1ccccc1F)S2 (stereo not drawn) [Compound 14]
- PfG6PD activity (in words) [2]: inactive
- IC50 ([2]; Potency PfG6PD Primary Assay, Table 4, Ave. ± S.E.M.): > 80 µM

Structure (SMILES): CCN1CCCC1CNC(=O)c1ccc2c(c1)NC(=O)CS2 (stereo not drawn) [Compound 3d]
- PfG6PD activity (in words) [2]: complete loss of activity
- IC50 [2, 10]: > 80 µM

Structure (SMILES): CCN1CCC[C@@H]1CNC(=O)c1ccc2c(c1)NC(=O)/C(=C/c1ccccc1F)S2 [Compound 11, (R,Z)-N-((1-ethylpyrrolidin-2-yl)methyl)-2-(2-fluorobenzylidene)-3-oxo-3,4-dihydro-2H-benzo[b][1,4]thiazine-6-carboxamide]
- Reactivity with GSH (in words) [3]: remained intact
- IC50 [4]: 2.6 µM
- Selectivity for PfGluPho over hG6PD (in words) [5]: selective
- solubility ([6]; 1x PBS, pH 7.4): 71 µg/mL (≈ 167 µM)
- solubility ([6]; pION's buffer, pH 5): > 126 µg/mL
- solubility ([6]; pION's buffer, pH 6.2): > 126 µg/mL
- solubility ([6]; pION's buffer, pH 7.4): 29.4 µg/mL (≈ 69.1 µM)
- Type of inhibition vs. G6P ([7]; G6P titration): competing with the substrate
- Type of inhibition vs. NADP+ ([7]; NADP+ titration): mixed-type inhibition
- Preference for the R-enantiomer versus the S-enantiomer ([2]; 11 vs. 12, Table 4): 8 fold

Structure (SMILES): CCN1CCCC1CNC(=O)c1ccc2c(c1)NC(=O)C(Cc1ccccc1F)S2 (stereo not drawn) [Compound 10]
- PfG6PD activity (in words) [2]: complete loss of activity
- IC50 [2, 10]: > 80 µM

Structure (SMILES): CCN1CCCC1CNC(=O)c1ccc2c(c1)NC(=O)/C(=C/c1ccccc1OC)S2 (stereo not drawn) [Compound 5d]
- Decrease in potency relative to 5a [2]: 5 fold

Structure (SMILES): O=C1Nc2cc(C(=O)NCCN3CCCCCC3)ccc2S/C1=C\c1ccccc1Cl [Compound 36]
- IC50 ([1]; Table 6): > 80 µM

Results, then the molecule that gave them:

- IC50 [2, 9]: > 80 µM
Structure (SMILES): CCCN(CCC)CCNC(=O)c1ccc2c(c1)NC(=O)/C(=C/c1ccccc1)S2 [Compound 26]

- IC50 ([1]; Table 5): > 80 µM
- IC50 [2, 9]: > 80 µM
Structure (SMILES): COc1ccc(/C=C2\Sc3ccc(C(=O)NCCN(C)C)cc3NC2=O)cc1 [Compound 19]

- IC50 ([1]; Table 6): > 80 µM
- IC50 [2, 8]: > 80 µM
Structure (SMILES): COc1ccc(/C=C2\Sc3ccc(C(=O)NCCN4CCCCCC4)cc3NC2=O)cc1 [Compound 38]

- IC50 ([1]; Table 6): > 80 µM
Structure (SMILES): COc1ccc(/C=C2\Sc3ccc(C(=O)NCCN4CCCC4)cc3NC2=O)cc1 [Compound 30]

- IC50 [2, 9]: > 80 µM
Structure (SMILES): CCCN(CCC)CCNC(=O)c1ccc2c(c1)NC(=O)/C(=C/c1ccc(C)cc1)S2 [Compound 27]

- IC50 [2, 8]: > 80 µM
Structure (SMILES): CN(C)c1ccccc1CNC(=O)c1ccc2c(c1)NC(=O)/C(=C/c1ccccc1F)S2 [Compound 42]
